Laboratory results: PMC9749463 (European Journal of Pharmacology, 2021)
pIC50: −log10 of the molar value. Like-named read-outs stand apart in the source and are kept apart here.

How the values were obtained:
human recombinant NaV1.5 = settings: 30 μM, manual patch-clamp; ref Crumb et al., 2016; cited from earlier work
human recombinant CaV1.2 = settings: 30 μM, manual patch-clamp; ref Crumb et al., 2016; cited from earlier work
human recombinant KV4.3 = settings: 30 μM, manual patch-clamp; ref Crumb et al., 2016; cited from earlier work
human recombinant KV7.1 = settings: 30 μM, manual patch-clamp; ref Crumb et al., 2016; cited from earlier work
Kir2.1 [1] = target: T1, Kir2.1 (Homo sapiens, UniProt P63252); settings: read-out: IC50 Kir2.1; manual patch-clamp; ref Crumb et al., 2016; cited from earlier work
T1 sequence (P63252 1-427): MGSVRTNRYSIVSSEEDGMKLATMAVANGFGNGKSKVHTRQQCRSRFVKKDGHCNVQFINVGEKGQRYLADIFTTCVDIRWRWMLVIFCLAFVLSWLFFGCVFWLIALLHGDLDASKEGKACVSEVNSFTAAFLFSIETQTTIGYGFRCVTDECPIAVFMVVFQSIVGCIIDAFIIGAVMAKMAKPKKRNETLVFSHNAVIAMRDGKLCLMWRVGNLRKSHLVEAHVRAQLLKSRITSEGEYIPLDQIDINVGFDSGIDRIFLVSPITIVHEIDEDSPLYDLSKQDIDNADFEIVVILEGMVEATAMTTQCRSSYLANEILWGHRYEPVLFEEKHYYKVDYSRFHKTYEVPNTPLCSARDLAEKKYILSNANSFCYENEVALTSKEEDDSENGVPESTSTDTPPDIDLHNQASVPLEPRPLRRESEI

Kir2.1 [2] = settings: read-out: IC50 Kir2.1 outward component; ref Rodriguez-Menchaca et al., 2008; cited from earlier work
CaV1.2/β2/α2δ1 = CaV1.2/β2/α2δ1 (Homo sapiens, UniProt Q13936); test: automated patch-clamp; type: cell-based; settings: CdCl2 0.2 mM, end of recording
hERG [3] = settings: read-out: IC50 hERG; QPatch II platform; ref Okada et al., 2021; cited from earlier work
Kir2.1 [4] = settings: read-out: IC50 Kir2.1; QPatch II platform; ref Okada et al., 2021; cited from earlier work
[5] = HCQ monotherapy, meta-analysis of 28 clinical studies; ref Oscanoa et al., 2020; cited from earlier work
[6] = ref Carlsson et al., 2020; cited from earlier work
[7] = system: human adult cardiomyocytes; settings: potassium in buffer decreased from 4 mM to 2.5 mM; ref Jordaan et al., 2021; cited from earlier work
hERG [8] = target: hERG (Homo sapiens, UniProt Q12809); test: automated patch-clamp; type: cell-based; settings: ratio of IC50 values
NaV1.5 = NaV1.5 (Homo sapiens, UniProt Q14524); test: automated patch-clamp; type: cell-based; settings: for decrease of NaV1.5 current: up to the highest tested concentration of 90 μM, attributable to current rundown
Kir2.1 [9] = target: T1, Kir2.1; test: automated patch-clamp; type: cell-based; settings: levorotatory enantiomer the most potent
rabbit Purkinje fibers = test: current clamp action potential recording on excised rabbit Purkinje fibers; settings: for effect on membrane and AP parameters: 0.3 μM, any beating rate
Summary of the method: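 Purkinje fibers came from male New Zealand rabbits (1.7–2.1 kg). They were superfused at 10 mL/min and 36 ± 1 °C with bicarbonate buffer at pH 7.4. APs were recorded with 3 M KCl microelectrodes under pacing at 3, 1 and 0.25 Hz. Test compound (0.3, 3, 10, 30 μM) was applied for 30 min each, ascending, followed by 30 min washout; n = 6. Analysis used ANOVA with Dunnett versus baseline.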

[10] = in vitro; ref McLachlan et al., 1993; cited from earlier work
[11] = system: human immune-deficiency virus serotype 1; settings: human T-cell lines and macrophage hybridoma; ref Chiang et al., 1996; cited from earlier work
Plasmodium falciparum = settings: isolates grown in human erythrocytes; ref Warhurst et al., 2003; cited from earlier work
[12] = ref Wainer et al., 1994; cited from earlier work
KV4.3/KChIP2.2 = target: T2, KV4.3/KChIP2.2 (Homo sapiens, UniProt Q9UK17); test: automated patch-clamp; type: cell-based
T2 sequence (Q9UK17 1-655): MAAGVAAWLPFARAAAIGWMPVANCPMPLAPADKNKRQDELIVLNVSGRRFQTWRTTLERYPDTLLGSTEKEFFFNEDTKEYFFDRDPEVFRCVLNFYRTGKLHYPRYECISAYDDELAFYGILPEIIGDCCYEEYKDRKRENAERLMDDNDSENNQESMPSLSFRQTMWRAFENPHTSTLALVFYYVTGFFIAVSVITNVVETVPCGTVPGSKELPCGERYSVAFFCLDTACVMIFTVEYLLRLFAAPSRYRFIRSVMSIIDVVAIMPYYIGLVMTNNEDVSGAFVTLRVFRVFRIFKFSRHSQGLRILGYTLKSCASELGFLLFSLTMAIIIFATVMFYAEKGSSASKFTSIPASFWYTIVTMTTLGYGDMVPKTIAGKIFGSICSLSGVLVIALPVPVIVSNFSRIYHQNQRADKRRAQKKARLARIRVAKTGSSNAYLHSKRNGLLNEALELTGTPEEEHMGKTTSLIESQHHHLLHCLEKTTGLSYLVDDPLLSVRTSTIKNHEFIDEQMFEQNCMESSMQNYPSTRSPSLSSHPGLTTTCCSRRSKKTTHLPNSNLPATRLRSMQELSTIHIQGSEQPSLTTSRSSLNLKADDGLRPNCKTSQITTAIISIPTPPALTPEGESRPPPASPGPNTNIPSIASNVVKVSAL
T2 sequence (Q9NS61 1-252 isoform Q9NS61-2 partner): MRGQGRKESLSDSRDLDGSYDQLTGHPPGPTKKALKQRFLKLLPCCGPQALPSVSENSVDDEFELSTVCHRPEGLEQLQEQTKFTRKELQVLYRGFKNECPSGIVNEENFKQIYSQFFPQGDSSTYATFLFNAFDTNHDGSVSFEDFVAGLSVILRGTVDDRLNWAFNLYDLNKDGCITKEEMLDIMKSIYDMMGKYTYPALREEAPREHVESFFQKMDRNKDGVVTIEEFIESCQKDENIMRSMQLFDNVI
Summary of the method: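 CHO cells constitutively expressing human KV4.3/KChIP2.2 were whole-cell recorded at room temperature. Cells were held at −80 mV and stepped to +20 mV with 500 ms pulses. Test compound was applied at six cumulative ascending concentrations up to 90 μM in 0.3% or 1% DMSO with 1% Pluronic F-68. Leak was removed with 30 μM SKF-96365. Integral charge was normalized to pre-drug, and IC50 was fitted sigmoidally (0–100% constrained) with 95% CI.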

KV7.1/minK = KV7.1/minK (Homo sapiens, UniProt P51787); test: automated patch-clamp; type: cell-based
Chain of KV7.1/minK (P51787 whole entry): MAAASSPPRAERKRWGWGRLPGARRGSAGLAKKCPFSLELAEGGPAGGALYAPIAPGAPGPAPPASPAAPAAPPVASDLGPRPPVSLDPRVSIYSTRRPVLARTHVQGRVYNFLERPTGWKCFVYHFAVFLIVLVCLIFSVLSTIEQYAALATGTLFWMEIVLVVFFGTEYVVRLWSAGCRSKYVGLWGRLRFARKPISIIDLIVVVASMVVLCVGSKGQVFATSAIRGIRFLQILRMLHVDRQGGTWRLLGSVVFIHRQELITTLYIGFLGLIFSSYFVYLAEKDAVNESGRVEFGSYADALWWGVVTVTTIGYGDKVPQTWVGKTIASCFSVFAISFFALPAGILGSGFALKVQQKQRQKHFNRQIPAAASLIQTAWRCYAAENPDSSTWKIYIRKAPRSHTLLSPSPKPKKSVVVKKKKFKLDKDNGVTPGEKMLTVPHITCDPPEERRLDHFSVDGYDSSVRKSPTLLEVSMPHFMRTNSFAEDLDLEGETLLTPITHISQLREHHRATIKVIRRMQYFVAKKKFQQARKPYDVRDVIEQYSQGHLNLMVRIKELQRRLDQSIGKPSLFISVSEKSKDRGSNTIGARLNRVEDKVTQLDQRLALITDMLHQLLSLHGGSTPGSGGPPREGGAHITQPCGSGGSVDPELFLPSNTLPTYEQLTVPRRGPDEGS

Chain of NaV1.5 (Q14524 whole entry): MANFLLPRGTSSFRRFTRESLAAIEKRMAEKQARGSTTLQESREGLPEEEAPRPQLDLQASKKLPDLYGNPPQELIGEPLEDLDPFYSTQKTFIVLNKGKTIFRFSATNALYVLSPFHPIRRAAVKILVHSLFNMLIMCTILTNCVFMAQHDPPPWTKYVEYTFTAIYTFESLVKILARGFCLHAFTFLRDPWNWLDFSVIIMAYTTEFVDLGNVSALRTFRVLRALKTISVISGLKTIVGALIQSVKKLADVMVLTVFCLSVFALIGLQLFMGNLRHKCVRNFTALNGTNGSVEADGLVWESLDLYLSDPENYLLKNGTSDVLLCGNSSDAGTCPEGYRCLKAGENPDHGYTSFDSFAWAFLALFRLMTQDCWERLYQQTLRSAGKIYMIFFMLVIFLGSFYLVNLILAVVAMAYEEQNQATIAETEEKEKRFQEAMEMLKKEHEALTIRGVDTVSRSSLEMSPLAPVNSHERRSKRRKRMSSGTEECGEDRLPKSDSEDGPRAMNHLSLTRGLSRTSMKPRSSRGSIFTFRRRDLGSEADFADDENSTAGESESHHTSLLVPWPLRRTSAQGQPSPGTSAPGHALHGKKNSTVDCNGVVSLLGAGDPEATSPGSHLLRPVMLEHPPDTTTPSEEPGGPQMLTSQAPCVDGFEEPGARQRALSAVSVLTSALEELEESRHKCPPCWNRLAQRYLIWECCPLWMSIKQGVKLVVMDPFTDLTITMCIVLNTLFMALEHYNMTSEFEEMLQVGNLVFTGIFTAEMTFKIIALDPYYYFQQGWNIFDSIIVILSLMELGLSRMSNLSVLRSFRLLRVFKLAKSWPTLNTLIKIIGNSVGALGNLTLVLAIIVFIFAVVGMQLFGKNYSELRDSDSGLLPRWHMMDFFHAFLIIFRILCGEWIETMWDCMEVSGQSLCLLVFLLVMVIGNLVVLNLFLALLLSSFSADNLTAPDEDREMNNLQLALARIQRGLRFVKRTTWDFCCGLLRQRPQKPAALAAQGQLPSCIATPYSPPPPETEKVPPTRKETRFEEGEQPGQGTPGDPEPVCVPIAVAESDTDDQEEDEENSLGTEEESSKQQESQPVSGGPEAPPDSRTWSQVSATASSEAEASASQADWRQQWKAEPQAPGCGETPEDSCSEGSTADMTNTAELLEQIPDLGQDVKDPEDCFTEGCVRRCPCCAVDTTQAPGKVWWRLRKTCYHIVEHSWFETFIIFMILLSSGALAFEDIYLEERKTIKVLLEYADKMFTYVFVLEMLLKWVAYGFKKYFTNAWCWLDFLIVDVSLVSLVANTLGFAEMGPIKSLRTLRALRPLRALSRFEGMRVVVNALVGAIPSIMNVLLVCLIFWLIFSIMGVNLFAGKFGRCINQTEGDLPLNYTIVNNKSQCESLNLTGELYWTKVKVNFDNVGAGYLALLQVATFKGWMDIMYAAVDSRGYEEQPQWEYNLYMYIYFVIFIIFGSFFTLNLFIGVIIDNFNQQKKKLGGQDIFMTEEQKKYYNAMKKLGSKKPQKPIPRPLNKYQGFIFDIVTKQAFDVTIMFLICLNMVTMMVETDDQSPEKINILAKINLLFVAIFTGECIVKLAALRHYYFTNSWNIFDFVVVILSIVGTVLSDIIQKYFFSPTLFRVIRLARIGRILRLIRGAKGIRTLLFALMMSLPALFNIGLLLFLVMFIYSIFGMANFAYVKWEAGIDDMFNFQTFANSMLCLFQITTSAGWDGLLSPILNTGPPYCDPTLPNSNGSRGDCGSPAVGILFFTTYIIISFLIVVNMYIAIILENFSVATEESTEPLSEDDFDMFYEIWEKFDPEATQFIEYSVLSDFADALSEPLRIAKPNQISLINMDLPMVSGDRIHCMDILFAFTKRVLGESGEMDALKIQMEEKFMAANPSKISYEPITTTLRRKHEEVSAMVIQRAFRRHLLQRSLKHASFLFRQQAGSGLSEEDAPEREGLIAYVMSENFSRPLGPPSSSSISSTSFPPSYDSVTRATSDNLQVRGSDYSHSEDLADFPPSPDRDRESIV
Chain of hERG (Homo sapiens, UniProt Q12809) (Q12809 whole entry): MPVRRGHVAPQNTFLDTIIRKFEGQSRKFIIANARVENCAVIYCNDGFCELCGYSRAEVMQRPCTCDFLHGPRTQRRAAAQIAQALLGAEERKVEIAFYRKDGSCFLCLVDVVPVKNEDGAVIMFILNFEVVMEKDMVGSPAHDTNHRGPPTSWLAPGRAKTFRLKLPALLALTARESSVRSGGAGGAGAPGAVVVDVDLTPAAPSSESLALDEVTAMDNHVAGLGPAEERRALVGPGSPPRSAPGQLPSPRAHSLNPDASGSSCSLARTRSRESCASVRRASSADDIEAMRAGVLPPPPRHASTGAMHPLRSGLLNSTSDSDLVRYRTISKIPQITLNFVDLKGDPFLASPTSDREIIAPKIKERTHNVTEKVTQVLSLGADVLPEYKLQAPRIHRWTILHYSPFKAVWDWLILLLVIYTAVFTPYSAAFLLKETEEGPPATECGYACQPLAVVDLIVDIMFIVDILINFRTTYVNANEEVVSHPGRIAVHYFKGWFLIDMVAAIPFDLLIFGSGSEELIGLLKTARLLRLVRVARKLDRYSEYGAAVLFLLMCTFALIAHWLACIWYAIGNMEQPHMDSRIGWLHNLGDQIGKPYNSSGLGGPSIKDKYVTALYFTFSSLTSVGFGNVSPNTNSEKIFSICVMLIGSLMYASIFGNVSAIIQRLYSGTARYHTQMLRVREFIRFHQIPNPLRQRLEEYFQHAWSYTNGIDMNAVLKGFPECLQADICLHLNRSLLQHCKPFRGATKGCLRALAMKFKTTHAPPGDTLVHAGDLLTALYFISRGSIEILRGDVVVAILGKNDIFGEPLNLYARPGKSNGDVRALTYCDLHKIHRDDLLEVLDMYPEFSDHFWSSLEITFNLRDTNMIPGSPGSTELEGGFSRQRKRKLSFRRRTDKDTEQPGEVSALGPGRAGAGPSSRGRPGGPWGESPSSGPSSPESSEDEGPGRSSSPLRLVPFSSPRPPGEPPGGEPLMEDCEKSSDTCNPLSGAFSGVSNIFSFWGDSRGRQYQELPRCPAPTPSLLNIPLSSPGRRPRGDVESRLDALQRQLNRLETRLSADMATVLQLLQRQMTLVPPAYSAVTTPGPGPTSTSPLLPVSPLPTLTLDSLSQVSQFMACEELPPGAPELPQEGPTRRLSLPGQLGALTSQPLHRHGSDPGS

CCN(CC)CCCC(C)Nc1ccnc2cc(Cl)ccc12 (stereo not drawn) [CQ, chloroquine]
inhibition of NaV1.5 (human recombinant NaV1.5): less than 20%
inhibition of CaV1.2 (human recombinant CaV1.2): less than 20%
inhibition of KV4.3 (human recombinant KV4.3): less than 20%
inhibition of KV7.1 (human recombinant KV7.1): less than 20%
pIC50 (Kir2.1 [1]): 4.96
pIC50 (Kir2.1 [2]): 5.05

[Cl][Cd][Cl] [CdCl2]
effect on CaV1.2 currents (CaV1.2/β2/α2δ1): inhibited all the currents

CCN(CCO)CCCC(C)Nc1ccnc2cc(Cl)ccc12 (stereo not drawn) [HCQ, Hydroxychloroquine]
pIC50 (hERG [3]): 4.77
pIC50 (Kir2.1 [4]): 4.52
occurrence of QT-prolongations [5]: below 2%
plasma concentrations relative to blood [6]: two-fold lower
proarrhythmic risk at reduced potassium [7]: proarrhythmic risk rose significantly

CCN(CCO)CCCC(C)Nc1ccnc2cc(Cl)ccc12 (stereo not drawn) [R(-)HCQ]
greater potency of R(-)HCQ over S(+)HCQ on hERG (hERG [8]): 3.7 fold
decrease of NaV1.5 current (NaV1.5): below 10%
block-potency ratio of the enantiomers against Kir2.1 (Kir2.1 [9]): two-fold
effect on membrane and AP parameters (rabbit Purkinje fibers): neither R(-)HCQ nor S(+)HCQ had a significant effect
autogenic activity (rabbit Purkinje fibers; 10 μM and 30 μM): inducing autogenic activity
decrease of median resting membrane potential (rabbit Purkinje fibers; 30 μM, 60 bpm (1 Hz)): 20%
increase of AP duration at near complete repolarization (APD90) (rabbit Purkinje fibers; 30 μM, 180 bpm, n = 2 readings): 25%
early after depolarizations (EADs) (rabbit Purkinje fibers; any concentration and pacing rate): no torsadogenic early after depolarizations (EADs) events were observed
free fraction (plasma protein binding) [10]: 63%
inhibition of HIV-1 replication, comparison of enantiomers [11]: equipotent
inhibition of Plasmodium falciparum proliferation, comparison of enantiomers (Plasmodium falciparum): identical IC50 values
accumulation in ocular tissue [12]: preferential accumulation

CCN(CCO)CCC[C@H](C)Nc1ccnc2cc(Cl)ccc12 [S(+)HCQ]
decrease of NaV1.5 current (NaV1.5): below 10%
effect on membrane and AP parameters (rabbit Purkinje fibers): neither R(-)HCQ nor S(+)HCQ had a significant effect
abnormal AP exhibiting EADs (rabbit Purkinje fibers; 10 μM, 15 bpm): one of the six fibers
increase of median APD90 (rabbit Purkinje fibers; 10 μM, 15 bpm): 56%
median APD90 duration in presence of drug (rabbit Purkinje fibers; 10 μM, 15 bpm): 827 ms
increase of median APD90 (rabbit Purkinje fibers; 10 μM, 60 bpm): 34%
median APD90 duration in presence of drug (rabbit Purkinje fibers; 10 μM, 60 bpm): 481 ms
increase of median APD90 (rabbit Purkinje fibers; 10 μM, 180 bpm): 12%
median APD90 duration in presence of drug (rabbit Purkinje fibers; 10 μM, 180 bpm): 246 ms
abnormal AP exhibiting EADs (rabbit Purkinje fibers; 30 μM, 15 bpm, fibers that could follow pacing): one of the four fibers
decrease of median resting membrane potential (rabbit Purkinje fibers; 30 μM, 180 bpm (3 Hz)): 11%
autogenic activity escaping electrical pacing (rabbit Purkinje fibers; 30 μM, all rates): two out of six fibers
free fraction (plasma protein binding) [10]: 36%
inhibition of HIV-1 replication, comparison of enantiomers [11]: equipotent
inhibition of Plasmodium falciparum proliferation, comparison of enantiomers (Plasmodium falciparum): identical IC50 values

CC(C)COCC(CN(Cc1ccccc1)c1ccccc1)N1CCCC1 (stereo not drawn) [bepridil]
pIC50 (NaV1.5): 5.60
pIC50 (KV4.3/KChIP2.2): 4.96
pIC50 (KV7.1/minK): 5.14
